Assay results: ChEMBL document CHEMBL4840315, “Δ9-cis-Tetrahydrocannabinol: Natural Occurrence, Chirality, and Pharmacology” (J Nat Prod, 2021)
Active and inactive are the calls of the source.

How the values were obtained:
[1] = target: T1, Lysophosphatidylserine lipase ABHD12 (Homo sapiens, UniProt Q8N2K0); assay: Inhibition of human ABHD12 transfected in HEK293 cells using 2-OG as substrate preincubated for 30 mins followed by substrate addition measured after 5 mins by liquid scintillation spectroscopy; assay type: cell-based
T1 sequence (Q8N2K0 whole entry): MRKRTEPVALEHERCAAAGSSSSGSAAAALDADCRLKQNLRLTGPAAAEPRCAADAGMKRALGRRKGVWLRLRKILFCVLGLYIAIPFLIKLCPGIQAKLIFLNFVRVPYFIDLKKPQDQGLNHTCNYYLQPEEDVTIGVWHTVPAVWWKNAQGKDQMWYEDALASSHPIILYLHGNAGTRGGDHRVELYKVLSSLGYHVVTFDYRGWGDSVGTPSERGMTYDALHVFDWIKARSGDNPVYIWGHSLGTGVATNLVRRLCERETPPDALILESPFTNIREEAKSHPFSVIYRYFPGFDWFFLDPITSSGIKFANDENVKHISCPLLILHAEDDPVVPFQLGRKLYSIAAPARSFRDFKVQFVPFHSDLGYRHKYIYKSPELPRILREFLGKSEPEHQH
Method in brief: (§1)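 Homogenate (40 μg) of HEK-293 cells stably expressing hABHD6 or hABHD12, in […], 0.1% BSA, pH 7.6. Compound preincubated 30 min at 37 °C, then 10 μM 2-OG for 5 min at 37 °C. Tritium counted in aqueous phase; non-transfected HEK293 hydrolysis subtracted. Positive controls: WWL70 10 μM (ABHD6), THL 20 μM (ABHD12). At least two experiments in triplicate, mean ± SD.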

[2] = target: T2, Fatty-acid amide hydrolase 1 (Homo sapiens, UniProt O00519); assay: Inhibition of FAAH (unknown origin) in human U-937 cells using [ethanolamine-1-3H]AEA as substrate preincubated for 30 mins followed by substrate addition measured after 15 mins by liquid scintillation spectroscopy; assay type: cell-based
T2 sequence (O00519 whole entry): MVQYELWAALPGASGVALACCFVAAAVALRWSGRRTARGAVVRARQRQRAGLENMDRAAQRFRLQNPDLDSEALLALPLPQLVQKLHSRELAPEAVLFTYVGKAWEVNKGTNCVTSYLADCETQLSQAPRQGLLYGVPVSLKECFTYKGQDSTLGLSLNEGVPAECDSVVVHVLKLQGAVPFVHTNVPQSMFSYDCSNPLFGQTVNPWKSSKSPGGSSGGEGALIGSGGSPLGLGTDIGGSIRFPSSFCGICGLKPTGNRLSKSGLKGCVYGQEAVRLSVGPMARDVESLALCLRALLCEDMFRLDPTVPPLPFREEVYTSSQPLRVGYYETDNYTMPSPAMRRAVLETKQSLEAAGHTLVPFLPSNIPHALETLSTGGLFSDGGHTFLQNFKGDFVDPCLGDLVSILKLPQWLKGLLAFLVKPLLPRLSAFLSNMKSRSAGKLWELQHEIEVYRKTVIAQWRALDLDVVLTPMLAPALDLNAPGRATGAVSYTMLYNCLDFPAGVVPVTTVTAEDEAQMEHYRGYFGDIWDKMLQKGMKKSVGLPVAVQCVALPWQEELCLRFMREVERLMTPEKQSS
Method in brief: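 U937 cell homogenate (100 μg) in 10 mM Tris-HCl, 1 mM EDTA, 0.1% fatty-acid-free BSA, pH 8. Compound preincubated 30 min at 37 °C, then 100 nM AEA with 1 nM [ethanolamine-1-3H]AEA tracer added for 15 min at 37 °C. Stopped with cold CHCl3/MeOH (1:1); tritium counted in aqueous phase.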

Monoglyceride lipase = target: T3, Monoglyceride lipase (Homo sapiens, UniProt Q99685); assay: Inhibition of MAGL (unknown origin) in human U-937 cells using [ethanolamine-1-3H]AEA as substrate preincubated for 30 mins followed by substrate addition measured after 15 mins by liquid scintillation spectroscopy; assay type: cell-based
T3 sequence (Q99685 whole entry): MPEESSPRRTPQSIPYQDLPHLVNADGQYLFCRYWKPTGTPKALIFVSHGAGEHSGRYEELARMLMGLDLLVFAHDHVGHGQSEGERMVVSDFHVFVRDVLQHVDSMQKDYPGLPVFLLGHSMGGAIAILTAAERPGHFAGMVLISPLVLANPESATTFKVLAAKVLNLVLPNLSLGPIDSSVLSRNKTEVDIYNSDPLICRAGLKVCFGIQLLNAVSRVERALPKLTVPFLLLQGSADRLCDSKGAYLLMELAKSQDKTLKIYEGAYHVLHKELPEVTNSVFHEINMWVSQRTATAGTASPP

[3] = target: T4, Monoacylglycerol lipase ABHD6 (Homo sapiens, UniProt Q9BV23); assay: Inhibition of human ABHD6 transfected in HEK293 cells using 2-OG as substrate preincubated for 30 mins followed by substrate addition measured after 5 mins by liquid scintillation spectroscopy; assay type: cell-based; method in brief: as §1
T4 sequence (Q9BV23 whole entry): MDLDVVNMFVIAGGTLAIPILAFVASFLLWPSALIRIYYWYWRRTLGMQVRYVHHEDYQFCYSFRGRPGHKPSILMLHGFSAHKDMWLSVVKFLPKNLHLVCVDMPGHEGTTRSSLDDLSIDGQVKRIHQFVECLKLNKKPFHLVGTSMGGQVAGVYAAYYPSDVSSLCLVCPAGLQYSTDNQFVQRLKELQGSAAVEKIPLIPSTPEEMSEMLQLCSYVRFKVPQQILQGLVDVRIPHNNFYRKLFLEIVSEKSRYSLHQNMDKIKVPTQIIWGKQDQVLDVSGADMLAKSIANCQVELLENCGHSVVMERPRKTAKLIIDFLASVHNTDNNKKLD

Mus musculus [4] = assay: In vivo agonist activity at CB1R in BALB/c mouse assessed as induction of hypothermia at 50 mg/kg, ip measured after 1 hr by rectal measurement method; assay type: functional, organism-based
Method in brief: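 Male BALB/c mice (8–10 weeks) given compound in pure DMSO intraperitoneally, 5–8 mice per group. Rectal temperature taken by thermocouple probe before dosing and 1 h after. Change is expressed as basal minus post-injection temperature. Groups compared with vehicle by Kruskal–Wallis then Mann–Whitney.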

Mus musculus [5] = assay: In vivo agonist activity at CB1R in BALB/c mouse assessed as induction of hypolocomotion at 50 mg/kg, ip measured after 1 hr by rotarod test; assay type: functional, organism-based
Method in brief: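 Male BALB/c mice (8–10 weeks) given compound in pure DMSO intraperitoneally, 5–8 mice per group. Rotarod at 6 rpm, 1 h post-dose. Read-out is latency to fall, cutoff 120 s, over three trials. Groups compared with vehicle by Kruskal–Wallis then Mann–Whitney.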

Mus musculus [6] = assay: In vivo agonist activity at CB1R in BALB/c mouse assessed as catalepsy like behaviour at 50 mg/kg, ip measured after 1 hr by bar test; assay type: functional, organism-based
Method in brief: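 Male BALB/c mice (8–10 weeks) given compound in pure DMSO intraperitoneally, 5–8 mice per group. Bar test at 1 h: forelimbs placed on a 4 cm high bar. End-point is both front limbs removed or held over 120 s. Three trials per mouse. Groups compared with vehicle by Kruskal–Wallis then Mann–Whitney.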

Mus musculus [7] = assay: In vivo agonist activity at CB1R in BALB/c mouse assessed as induction of analgesia at 50 mg/kg, ip measured after 1 hr by hot plate test; assay type: functional, organism-based
Method in brief: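 Male BALB/c mice (8–10 weeks) given compound in pure DMSO intraperitoneally, 5–8 mice per group. Hot plate at 54–56 °C inside a Plexiglas cylinder, 1 h post-dose. Read-out is latency to first nociceptive response (paw lick or foot shake). Groups compared with vehicle by Kruskal–Wallis then Mann–Whitney.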

| SMILES | IC50 [1] | IC50 [2] | IC50 (Monoglyceride lipase) | IC50 [3] | Activity (Mus musculus [4]) | Activity (Mus musculus [5]) | Activity (Mus musculus [6]) | Activity (Mus musculus [7]) |
| --- | --- | --- | --- | --- | --- | --- | --- | --- |
| CCCCCc1cc(O)c2c(c1)OC(C)(C)[C@@H]1CCC(C)=C[C@H]21 | 28.8 µM | > 80 µM | > 100 µM | 35.1 µM |  |  |  |  |
| CCCCCc1cc(O)c2c(c1)OC(C)(C)[C@@H]1CCC(C)=C[C@@H]21 [DRONABINOL] | 11.6 µM | 43.6 µM | > 100 µM | 48.2 µM | Active | Active | Active | Active |
| CCCCCc1cc(O)c2c(c1)OC(C)(C)[C@H]1CCC(C)=C[C@@H]21 | 14.1 µM | 36.3 µM | > 100 µM | 39.8 µM | Active | Active | Active | Active |
